pIC50, pKi: −log10 of the molar value. Activity calls are given as the source filed them. No cut-off for these calls is given here.
Columns and labels:
[1] = target: hERG (KCNH2) (Homo sapiens, UniProt Q12809); experiment: Inhibition of human ERG at 3 uM by patch clamp assay
[2] = Total clearance in Sprague-Dawley rat at 2 mg/kg, iv after 24 hrs by HPLC/MS/MS analysis; format: ADME, organism-based; set-up: dose 2 mg/kg, route intravenous; details: in vivo
Procedure, shortened: (§1)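 Male rats fasted overnight before oral dosing; 10 mg/kg po and 2 mg/kg iv in 80% PEG400/20% phosphate buffered saline. Jugular vein blood was sampled at 0.25–21 h over 24 h, and heparin plasma was assayed by HPLC/MS/MS (MRM, positive electrospray, internal standard; LLOQ 1 ng/mL, ULOQ 2000 ng/mL). %F is taken relative to the 2 mg/kg iv dose. Mean of n = 3 animals.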

[3] = test system: Canis familiaris; experiment: Ex vivo inhibition of serotonin-mediated amplification of collagen-stimulated platelet aggregation in Beagle dog at 10 mg/kg, po administered as single dose measured after 12 hrs; format: functional; details: Canis lupus familiaris
Procedure, shortened: (§2)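 Beagle dogs given a single oral dose of 10 mg/kg. Serotonin-mediated amplification of collagen-stimulated aggregation measured in whole blood ex vivo at 1, 6, 12 and 24 h post-dose.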

[4] = target: Voltage-gated inwardly rectifying potassium channel KCNH2 (Homo sapiens, UniProt Q12809); experiment: Inhibition of human ERG by patch clamp assay
[5] = Cmax in monkey at 10 mg/kg, po after 24 hrs by HPLC/MS/MS assay; format: ADME, organism-based, Macaca mulatta; set-up: dose 10 mg/kg, route oral; details: rhesus monkey, in vivo
Procedure, shortened: (§3)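 Oral dose 10 mg/kg; %F calculated relative to a 2 mg/kg iv dose. Values are the mean of n = 3 animals.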

[6] = Cmax in dog at 10 mg/kg, po after 24 hrs by HPLC/MS/MS assay; format: ADME, organism-based, Canis lupus familiaris; set-up: dose 10 mg/kg, route oral; details: in vivo; procedure, shortened: as §3
[7] = test system: Canis familiaris; experiment: Ex vivo inhibition of serotonin-mediated amplification of collagen-stimulated platelet aggregation in Beagle dog at 10 mg/kg, po administered as single dose measured after 1 hr; format: functional, organism-based; set-up: dose 10 mg/kg; details: Canis lupus familiaris; procedure, shortened: as §2
[8] = test system: Canis familiaris; experiment: Antithrombotic activity in Beagle dog Folts model of recurrent coronary thrombosis model assessed as inhibition of thrombosis occurrence at 0.07 mg/kg, iv bolus dose followed by continuous fusion of 1.16 ug/kg/min, iv administered after onset of thrombosis; format: functional; details: Canis lupus familiaris
Procedure, shortened: (§4)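 Anesthetized dogs in the Folts model of recurrent coronary thrombosis. Given 0.07 mg/kg iv bolus followed by continuous iv infusion of 1.16 μg/kg/min, either before or after onset of recurrent thrombosis. Read-out is flow-time area, compared with saline controls.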

[9] = Volume of distribution at steady state in Sprague-Dawley rat at 2 mg/kg, iv after 24 hrs by HPLC/MS/MS analysis; format: ADME, organism-based; set-up: dose 2 mg/kg, route intravenous; details: in vivo, read-out: Vdss; procedure, shortened: as §1
[10] = Antiplatelet activity in human platelet rich plasma assessed as inhibition of ADP-induced aggregation preincubated for 1 min before 5-HT and ADP challenge measured after 3 mins by turbidimetry
[11] = Ratio of drug level in brain to plasma in Sprague-Dawley rat at 30 mg/kg, po after 24 hrs; format: ADME, organism-based; set-up: dose 30 mg/kg, route oral; details: read-out: BPR
[12] = target: T1, 5-hydroxytryptamine receptor 2A (Homo sapiens, UniProt P28223); experiment: Displacement of [125I]DOI from human recombinant 5HT2A receptor expressed in HEK293 cells by scintillation counting; format: cell-based
Procedure, shortened: (§5)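 Crude plasma membranes from HEK293 cells stably expressing the human receptor (5–25 μg protein), in 20 mM HEPES pH 7.4 with 10 mM MgCl2. Incubated with 0.5 nM [125I]DOI and test compound (1 pM–10 μM) for 1 h at room temperature; nonspecific binding defined with 10 μM cold DOI. Filtered, washed with ice-cold Tris buffer and scintillation counted in triplicate.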

[13] = test system: Canis familiaris; experiment: Ex vivo inhibition of serotonin-mediated amplification of collagen-stimulated platelet aggregation in Beagle dog at 10 mg/kg, po administered as single dose measured after 24 hrs; format: functional; details: Canis lupus familiaris; procedure, shortened: as §2
[14] = Bioavailability in Sprague-Dawley rat at 2 mg/kg, iv after 24 hrs by HPLC/MS/MS analysis; format: ADME, organism-based; details: in vivo; procedure, shortened: as §1
[15] = target: 5-hydroxytryptamine receptor 2B (Homo sapiens, UniProt P41595); experiment: Displacement of [125I]DOI from human recombinant 5HT2B receptor expressed in HEK293 cells by scintillation counting; format: cell-based
[16] = AUC (0 to last) in Sprague-Dawley rat at 10 mg/kg, po after 24 hrs by HPLC/MS/MS analysis; format: ADME, organism-based; set-up: time 0 - last, dose 10 mg/kg, route oral; details: plasma; procedure, shortened: as §1
[17] = Total clearance in monkey at 2 mg/kg, iv after 24 hrs by HPLC/MS/MS analysis; format: ADME, organism-based, Macaca mulatta; set-up: dose 2 mg/kg, route intravenous; details: rhesus monkey, in vivo; procedure, shortened: as §3
[18] = Half life in Sprague-Dawley rat at 10 mg/kg, po by HPLC/MS/MS analysis; format: ADME, organism-based; set-up: dose 10 mg/kg, route oral; details: in vivo; procedure, shortened: as §1
[19] = Volume of distribution at steady state in dog at 2 mg/kg, iv after 24 hrs by HPLC/MS/MS analysis; format: ADME, organism-based, Canis lupus familiaris; set-up: dose 2 mg/kg, route intravenous; details: in vivo, read-out: Vdss; procedure, shortened: as §3
[20] = Total clearance in dog at 2 mg/kg, iv after 24 hrs by HPLC/MS/MS analysis; format: ADME, organism-based, Canis lupus familiaris; set-up: dose 2 mg/kg, route intravenous; details: in vivo; procedure, shortened: as §3
[21] = test system: Canis familiaris; experiment: Ex vivo inhibition of serotonin-mediated amplification of collagen-stimulated platelet aggregation in Beagle dog at 1 mg/kg, po for 10 days measured after 10 days; format: functional, organism-based; set-up: dose 1 mg/kg; details: Canis lupus familiaris
Procedure, shortened: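 Beagle dogs dosed orally with 1 mg/kg daily for 10 days. Serotonin-mediated amplification of collagen-stimulated aggregation then measured in whole blood ex vivo.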

[22] = Cmax in Sprague-Dawley rat at 10 mg/kg, po after 24 hrs by HPLC/MS/MS assay; format: ADME, organism-based; set-up: dose 10 mg/kg, route oral; details: in vivo; procedure, shortened: as §1
[23] = test system: Canis familiaris; experiment: Antithrombotic activity in Beagle dog Folts model of recurrent coronary thrombosis model assessed as inhibition of thrombosis occurrence at 0.07 mg/kg, iv bolus dose followed by continuous fusion of 1.16 ug/kg/min, iv administered before onset of thrombosis; format: functional; details: Canis lupus familiaris; procedure, shortened: as §4
[24] = test system: Canis familiaris; experiment: Ex vivo inhibition of serotonin-mediated amplification of collagen-stimulated platelet aggregation in Beagle dog at 10 mg/kg, po administered as single dose measured after 6 hrs; format: functional; details: Canis lupus familiaris; procedure, shortened: as §2
[25] = Half life in monkey at 10 mg/kg, po by HPLC/MS/MS analysis; format: ADME, organism-based, Macaca mulatta; set-up: dose 10 mg/kg, route oral; details: rhesus monkey, in vivo; procedure, shortened: as §3
[26] = target: T2, 5-hydroxytryptamine receptor 2C (Homo sapiens, UniProt P28335); experiment: Displacement of [125I]DOI from human recombinant 5HT2C receptor expressed in HEK293 cells by scintillation counting; format: cell-based; procedure, shortened: as §5
T2 sequence (P28335 whole entry): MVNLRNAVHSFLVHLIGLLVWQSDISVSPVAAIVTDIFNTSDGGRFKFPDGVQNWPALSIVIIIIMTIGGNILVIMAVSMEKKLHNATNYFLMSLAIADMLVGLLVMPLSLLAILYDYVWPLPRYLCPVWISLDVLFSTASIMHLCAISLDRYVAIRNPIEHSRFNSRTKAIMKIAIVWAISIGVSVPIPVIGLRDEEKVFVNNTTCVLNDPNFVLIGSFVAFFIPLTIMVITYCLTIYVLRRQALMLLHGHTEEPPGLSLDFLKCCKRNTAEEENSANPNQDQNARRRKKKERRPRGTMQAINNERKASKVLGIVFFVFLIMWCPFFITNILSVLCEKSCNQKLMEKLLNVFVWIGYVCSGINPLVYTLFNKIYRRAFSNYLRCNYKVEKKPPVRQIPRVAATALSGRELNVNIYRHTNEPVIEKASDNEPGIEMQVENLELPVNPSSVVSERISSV

[27] = target: T1, 5-hydroxytryptamine receptor 2A; experiment: Inverse agonist activity at human 5HT2A receptor expressed in HEK293 cells assessed as inhibition of inositol phosphate accumulation; format: functional, cell-based
[28] = Volume of distribution at steady state in monkey at 2 mg/kg, iv after 24 hrs by HPLC/MS/MS analysis; format: ADME, organism-based, Macaca mulatta; set-up: dose 2 mg/kg, route intravenous; details: rhesus monkey, in vivo, read-out: Vdss; procedure, shortened: as §3
[29] = Half life in dog at 10 mg/kg, po by HPLC/MS/MS analysis; format: ADME, organism-based, Canis lupus familiaris; set-up: dose 10 mg/kg, route oral; details: in vivo; procedure, shortened: as §3
[30] = AUC (0 to last) in dog at 10 mg/kg, po after 24 hrs by HPLC/MS/MS analysis; format: ADME, organism-based, Canis lupus familiaris; set-up: time 0 - last, dose 10 mg/kg, route oral; details: plasma; procedure, shortened: as §3
[31] = AUC (0 to last) in monkey at 10 mg/kg, po after 24 hrs by HPLC/MS/MS analysis; format: ADME, organism-based, Macaca mulatta; set-up: time 0 - last, dose 10 mg/kg, route oral; details: rhesus monkey, plasma; procedure, shortened: as §3
[32] = Antiplatelet activity in dog platelet rich plasma assessed as inhibition of ADP-induced aggregation treated 10 mins after ADP challenge measured after 3 mins by turbidimetry; format: functional; details: Canis lupus familiaris
[33] = Bioavailability in monkey at 2 mg/kg, iv after 24 hrs by HPLC/MS/MS analysis; format: ADME, organism-based, Macaca mulatta; details: rhesus monkey, in vivo; procedure, shortened: as §3
[34] = Bioavailability in dog at 2 mg/kg, iv after 24 hrs by HPLC/MS/MS analysis; format: ADME, organism-based, Canis lupus familiaris; details: in vivo; procedure, shortened: as §3

T1 sequence (P28223 whole entry): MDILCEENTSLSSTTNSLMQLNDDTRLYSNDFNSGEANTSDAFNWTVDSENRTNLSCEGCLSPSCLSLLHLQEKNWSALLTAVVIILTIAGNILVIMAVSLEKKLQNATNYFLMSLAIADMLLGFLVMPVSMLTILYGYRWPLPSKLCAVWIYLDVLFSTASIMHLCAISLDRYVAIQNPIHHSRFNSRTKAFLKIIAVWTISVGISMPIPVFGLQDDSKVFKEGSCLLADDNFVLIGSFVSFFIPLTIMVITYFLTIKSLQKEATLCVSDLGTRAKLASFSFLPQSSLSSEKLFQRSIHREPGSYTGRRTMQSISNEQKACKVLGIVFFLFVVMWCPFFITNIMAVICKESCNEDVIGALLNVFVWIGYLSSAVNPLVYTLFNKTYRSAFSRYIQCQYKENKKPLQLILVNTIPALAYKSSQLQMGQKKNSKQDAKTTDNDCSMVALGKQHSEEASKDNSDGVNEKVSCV
Chain of Voltage-gated inwardly rectifying potassium channel KCNH2 (Q12809 whole entry): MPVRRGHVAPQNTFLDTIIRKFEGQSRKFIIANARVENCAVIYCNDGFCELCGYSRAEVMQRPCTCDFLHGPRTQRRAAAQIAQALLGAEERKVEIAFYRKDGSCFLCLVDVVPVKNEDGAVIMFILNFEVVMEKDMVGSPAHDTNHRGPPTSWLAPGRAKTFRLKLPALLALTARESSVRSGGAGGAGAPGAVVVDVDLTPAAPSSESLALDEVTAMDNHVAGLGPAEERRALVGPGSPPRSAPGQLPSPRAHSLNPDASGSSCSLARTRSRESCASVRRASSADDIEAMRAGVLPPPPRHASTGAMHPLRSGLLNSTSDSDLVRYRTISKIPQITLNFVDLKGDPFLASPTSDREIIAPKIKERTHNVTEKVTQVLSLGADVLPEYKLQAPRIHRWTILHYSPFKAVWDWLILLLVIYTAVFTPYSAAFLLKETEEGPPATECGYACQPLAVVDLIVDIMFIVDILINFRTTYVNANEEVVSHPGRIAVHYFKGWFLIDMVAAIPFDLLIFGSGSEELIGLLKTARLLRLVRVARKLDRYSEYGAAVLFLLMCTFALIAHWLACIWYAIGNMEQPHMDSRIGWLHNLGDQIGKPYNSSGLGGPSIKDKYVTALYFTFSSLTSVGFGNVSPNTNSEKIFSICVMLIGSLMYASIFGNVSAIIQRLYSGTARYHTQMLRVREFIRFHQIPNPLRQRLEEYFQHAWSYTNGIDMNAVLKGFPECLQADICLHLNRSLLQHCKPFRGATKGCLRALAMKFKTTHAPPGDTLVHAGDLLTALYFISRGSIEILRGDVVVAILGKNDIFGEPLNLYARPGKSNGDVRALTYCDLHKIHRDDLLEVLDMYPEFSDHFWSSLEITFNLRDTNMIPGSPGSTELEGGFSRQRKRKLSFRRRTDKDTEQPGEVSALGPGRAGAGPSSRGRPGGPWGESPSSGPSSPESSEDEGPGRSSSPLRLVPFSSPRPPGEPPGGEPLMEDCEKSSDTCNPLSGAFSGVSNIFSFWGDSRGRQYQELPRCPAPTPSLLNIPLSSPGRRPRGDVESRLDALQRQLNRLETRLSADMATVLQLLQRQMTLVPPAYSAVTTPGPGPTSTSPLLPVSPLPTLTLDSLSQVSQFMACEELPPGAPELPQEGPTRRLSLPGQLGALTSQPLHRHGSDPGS
Chain of hERG (KCNH2) (Q12809 whole entry): as above
Chain of 5-hydroxytryptamine receptor 2B (P41595 whole entry): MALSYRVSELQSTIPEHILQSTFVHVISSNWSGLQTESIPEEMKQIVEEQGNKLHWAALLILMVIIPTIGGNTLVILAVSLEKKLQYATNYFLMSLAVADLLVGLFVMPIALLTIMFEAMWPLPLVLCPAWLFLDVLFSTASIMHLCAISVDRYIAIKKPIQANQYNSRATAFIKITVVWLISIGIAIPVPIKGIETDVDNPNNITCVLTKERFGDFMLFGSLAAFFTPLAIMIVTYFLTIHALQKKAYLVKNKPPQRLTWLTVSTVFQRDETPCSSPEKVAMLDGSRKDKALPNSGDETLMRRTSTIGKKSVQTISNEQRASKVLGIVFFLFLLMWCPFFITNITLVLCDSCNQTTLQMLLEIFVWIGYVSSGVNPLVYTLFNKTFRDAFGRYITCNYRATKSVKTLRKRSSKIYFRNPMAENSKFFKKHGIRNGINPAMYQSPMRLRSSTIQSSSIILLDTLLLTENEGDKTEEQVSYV

Molecule COc1cccc(C(=O)Nc2ccc(OCCN3CCOCC3)c(-c3ccnn3C)c2)c1 [TEMANOGREL] has an inhibition at 3 µM [1] of 32%, a clearance [2] of 367 mL/min/kg and an inhibition in vivo at 10 mg/kg [3] of 57%. For the same molecule, the pIC50 [4] was 4.96, the Cmax [5] was 1460 ng/mL and the Cmax [6] was 2280 ng/mL. For the same molecule, the inhibition [7] was “Active”, the inhibition in vivo at 0.07 mg/kg [8] was 58% and the Vd [9] was 29 L/kg. For the same molecule, the pIC50 [10] was 8.06, the Kp at 24 h [11] was 0.05 and the pKi [12] was 8.31. For the same molecule, the inhibition in vivo at 10 mg/kg [13] was 58%, the bioavailability [14] was 10% and the pKi [15] was < 5.00. It also gave an AUC(0-t) at 24 h [16] of 43 ng·h/mL, a clearance [17] of 15 mL/min/kg and a half-life [18] of 1 h. For the same molecule, the Vd [19] was 1.3 L/kg, the clearance [20] was 20 mL/min/kg and the inhibition [21] was “Active”. It also gave a Cmax [22] of 58 ng/mL, an inhibition in vivo at 0.07 mg/kg [23] of 58% and an inhibition in vivo at 10 mg/kg [24] of 86%. The half-life [25] was 2.1 h, the pKi [26] was < 5.00 and the pIC50 [27] was 8.28. For the same molecule, the Vd [28] was 0.6 L/kg, the half-life [29] was 0.9 h and the AUC(0-t) at 24 h [30] was 3540 ng·h/mL. For the same molecule, the AUC(0-t) at 24 h [31] was 1920 ng·h/mL, the pIC50 [32] was 7.64 and the bioavailability [33] was 16%. It also gave a bioavailability [34] of 45%.
